Here are results for two molecules from ChEMBL document CHEMBL5712898, “H3K27me1 is essential for MMP-9-dependent H3N-terminal tail proteolysis during osteoclastogenesis” (Epigenetics Chromatin, 2018).

In test [1] the target is Matrix metalloproteinase-9 (Homo sapiens) (UniProt P14780). Briefly: Inhibition of MMP-9 in M-CSF/RANKL-induced OCP cells (unknown origin) assessed as reduction in H3NT proteolysis at 10 nM cultured for 0, 1, 3, and 5 days with RANKL by Western blot analysis. Format: cell-based. The settings on record: Osteoclast, time 5.0 day. The method, boiled down: (§1)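 Osteoclast precursor cells cultured with 30 ng/ml M-CSF plus 50 ng/ml RANKL for 0, 1, 3 or 5 days, with BIX01294 (1.5 µM) and/or MMP-9 inhibitor I (10 nM) in the medium. Nuclei were isolated in HEPES pH 7.4 sucrose buffer with 0.2% Triton X-100, and chromatin was extracted in EDTA/EGTA buffer. Cleaved H3 was detected as a faster-migrating band on Western blot with H3 C-terminal antibody.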
Matrix metalloproteinase-9 (Homo sapiens), sequence (P14780 whole entry): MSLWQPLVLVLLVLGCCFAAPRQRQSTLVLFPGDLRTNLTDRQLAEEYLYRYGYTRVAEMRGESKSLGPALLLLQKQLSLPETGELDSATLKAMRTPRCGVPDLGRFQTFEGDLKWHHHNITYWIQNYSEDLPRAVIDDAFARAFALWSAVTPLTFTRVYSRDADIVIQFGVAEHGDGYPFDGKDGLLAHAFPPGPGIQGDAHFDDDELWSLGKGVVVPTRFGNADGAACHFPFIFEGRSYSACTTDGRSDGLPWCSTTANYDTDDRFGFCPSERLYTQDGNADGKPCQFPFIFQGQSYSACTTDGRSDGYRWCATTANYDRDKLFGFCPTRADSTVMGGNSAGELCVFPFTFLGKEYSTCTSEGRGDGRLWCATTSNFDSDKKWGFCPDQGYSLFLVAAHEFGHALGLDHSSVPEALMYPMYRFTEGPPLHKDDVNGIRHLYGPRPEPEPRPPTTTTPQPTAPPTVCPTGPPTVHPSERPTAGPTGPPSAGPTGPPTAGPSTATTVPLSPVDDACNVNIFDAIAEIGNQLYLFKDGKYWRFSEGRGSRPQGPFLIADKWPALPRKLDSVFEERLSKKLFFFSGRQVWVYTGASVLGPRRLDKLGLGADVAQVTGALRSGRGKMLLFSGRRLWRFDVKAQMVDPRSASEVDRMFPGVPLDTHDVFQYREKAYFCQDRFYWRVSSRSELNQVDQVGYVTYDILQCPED
(In general: In western blotting, separated proteins are transferred to a membrane and probed.)

The target is the same in test [2]. Briefly: Inhibition of MMP-9 in M-CSF/RANKL-induced OCP cells (unknown origin) assessed as reduction in H3NT proteolysis at 10 nM co-treated with 1.5 uM BIX01294 cultured for 0, 1, 3, and 5 days with RANKL by Western blot analysis. Format: cell-based. The settings on record: Osteoclast, time 5.0 day. Summed up:
as §1

For test [3] the target is unchanged. The experiment in a line: Inhibition of MMP-9 in M-CSF/RANKL-induced OCP cells (unknown origin) assessed as reduction in TRAP-positive cells at 10 nM co-treated with 1.5 uM BIX01294 cultured for 0, 1, 3, and 5 days with RANKL by light microscopic analysis. The test is classed as cell-based. To be noted: Osteoclast, time 5.0 day. The method, boiled down:
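OCP cells were differentiated with 30 ng/ml M-CSF and 50 ng/ml RANKL, with media carrying BIX01294 (1.5 µM) and/or MMP-9 inhibitor I (10 nM). On days 0, 1, 3 and 5 cells were formaldehyde-fixed and stained for tartrate-resistant acid phosphatase with an acid phosphatase leukocyte kit. TRAP-positive cells with three or more nuclei were counted as osteoclasts under a light microscope.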

Test [4] shares this target. Briefly: Inhibition of MMP-9 in M-CSF/RANKL-induced OCP cells (unknown origin) assessed as reduction in accumulation of G9a in the P region of Nfatc1 gene at 10 nM cultured for 3 days with RANKL by ChIPac-qPCR analysis. The test is classed as cell-based. The settings on record: Osteoclast, time 3.0 day.
Test [5] shares this target. The experiment in a line: Inhibition of MMP-9 in M-CSF/RANKL-induced OCP cells (unknown origin) assessed as reduction in accumulation of G9a in the CR region of Lif gene at 10 nM cultured for 3 days with RANKL by ChIPac-qPCR analysis. The test is classed as cell-based. To be noted: Osteoclast, time 3.0 day. For orientation: Quantitative PCR measures a nucleic acid by following its amplification.

Test [6] has the same target. The experiment in a line: Inhibition of MMP-9 in M-CSF/RANKL-induced OCP cells (unknown origin) assessed as reduction in accumulation of G9a in the P and CR region of Xpr1 gene at 10 nM cultured for 3 days with RANKL by ChIPac-qPCR analysis. The test is classed as cell-based. To be noted: Osteoclast, time 3.0 day.
Test [7] has the same target. The experiment in a line: Inhibition of MMP-9 in M-CSF/RANKL-induced OCP cells (unknown origin) assessed as reduction in accumulation of H3K27me1 in the P region of Nfatc1 gene at 10 nM cultured for 3 days with RANKL by ChIPac-qPCR analysis. Format: cell-based. The settings on record: Osteoclast, time 3.0 day. The method, boiled down:
(§2)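 Cells were 3-day RANKL-induced OCP cultures (30 ng/ml M-CSF, 50 ng/ml RANKL) with inhibitor in the medium. Chromatin was fixed with […], acetylated with 20 mM acetic anhydride, and immunoprecipitated; crosslinks were reversed overnight at 65 °C. Occupancy was measured by qPCR at the Nfatc1 promoter, the Lif coding region and the Xpr1 promoter plus coding region. Data are given as mean ± SD.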

For test [8] the target is unchanged. The experiment in a line: Inhibition of MMP-9 in M-CSF/RANKL-induced OCP cells (unknown origin) assessed as reduction in accumulation of H3K27me1 in the CR region of Lif gene at 10 nM cultured for 3 days with RANKL by ChIPac-qPCR analysis. The test is classed as cell-based. To be noted: Osteoclast, time 3.0 day. Summed up: as §2
The target is the same in test [9]. The experiment in a line: Inhibition of MMP-9 in M-CSF/RANKL-induced OCP cells (unknown origin) assessed as reduction in accumulation of H3K27me1 in the P and CR region of Xpr1 gene at 10 nM cultured for 3 days with RANKL by ChIPac-qPCR analysis. The test is classed as cell-based. The settings on record: Osteoclast, time 3.0 day. The method, boiled down: as §2

Test [10] shares this target. Briefly: Inhibition of MMP-9 in M-CSF/RANKL-induced OCP cells (unknown origin) assessed as reduction in Nfatc1 mRNA expression at 10 nM cultured for 3 days with RANKL by RT-qPCR analysis. The test is classed as cell-based. To be noted: Osteoclast, time 3.0 day. The method, boiled down:
(§3)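 OCP cells were induced for 3 days with 30 ng/ml M-CSF and 50 ng/ml RANKL, with BIX01294 (1.5 µM) and/or MMP-9 inhibitor I (10 nM) added to the medium. Nfatc1, Lif and Xpr1 transcripts were quantified by RT-qPCR as fold change. Data are given as mean ± SD.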

Test [11] shares this target. Briefly: Inhibition of MMP-9 in M-CSF/RANKL-induced OCP cells (unknown origin) assessed as reduction in Lif mRNA expression at 10 nM cultured for 3 days with RANKL by RT-qPCR analysis. The test is classed as cell-based. The settings on record: Osteoclast, time 3.0 day. Summed up:
as §3

For test [12] the target is unchanged. The experiment in a line: Inhibition of MMP-9 in M-CSF/RANKL-induced OCP cells (unknown origin) assessed as reduction in Xpr1 mRNA expression at 10 nM cultured for 3 days with RANKL by RT-qPCR analysis. Format: cell-based. To be noted: Osteoclast, time 3.0 day. Summed up: as §3
For test [13] the target is unchanged. The experiment in a line: Inhibition of MMP-9 in M-CSF/RANKL-induced OCP cells (unknown origin) assessed as reduction in Nfatc1 mRNA expression at 10 nM co-treated with BIX01294 cultured for 3 days with RANKL by RT-qPCR analysis. The test is classed as cell-based. The settings on record: Osteoclast, time 3.0 day. Summed up:
as §3

Test [14] shares this target. Briefly: Inhibition of MMP-9 in M-CSF/RANKL-induced OCP cells (unknown origin) assessed as reduction in Lif mRNA expression at 10 nM co-treated with BIX01294 cultured for 3 days with RANKL by RT-qPCR analysis. The settings on record: Osteoclast, time 3.0 day. Format: cell-based. The method, boiled down: as §3
Test [15] has the same target. Briefly: Inhibition of MMP-9 in M-CSF/RANKL-induced OCP cells (unknown origin) assessed as reduction in Xpr1 mRNA expression at 10 nM co-treated with BIX01294 cultured for 3 days with RANKL by RT-qPCR analysis. Format: cell-based. To be noted: Osteoclast, time 3.0 day. The method, boiled down:
as §3

For test [16], the system named is Osteoclast. The experiment in a line: Inhibition of EZH1/2 in M-CSF/RANKL-induced OCP cells (unknown origin) assessed as reduction in H3K27me2 level at 2 uM cultured for 0, 1, 3, and 5 days with RANKL by Western blot analysis. To be noted: Homo sapiens, time 5.0 day.
The test system of test [17] is Osteoclast. Briefly: Inhibition of EZH1/2 in M-CSF/RANKL-induced OCP cells (unknown origin) assessed as reduction in H3K27me3 level at 2 uM cultured for 0, 1, 3, and 5 days with RANKL by Western blot analysis. To be noted: Homo sapiens, time 5.0 day.
Test [18] concerns Osteoclast. The experiment in a line: Inhibition of EZH1/2 in M-CSF/RANKL-induced OCP cells (unknown origin) assessed as reduction in H3NT proteolysis at 2 uM cultured for 0, 1, 3, and 5 days with RANKL by Western blot analysis. To be noted: Homo sapiens, time 5.0 day.

Active and inactive are the calls of the source. The rule behind the calls is not given here.

`CCN(CC)Cc1cc(C)c(N(Cc2ccccc2)S(=O)(=O)c2ccc(OC)cc2)c(C(=O)NO)c1`: the inhibition result in [1], in test [2], in test [3], in test [10], in test [11] and in test [12] was “Active” in each case. Also, the inhibition entry in test [13], in [14] and in test [15] was “Active” in each case. In addition, the inhibition entry in test [4], in test [5], in test [6], in [7], in test [8] and in test [9] was “inactive” each time.

For the molecule `CCCc1cc(C)[nH]c(=O)c1CNC(=O)c1cc(-c2ccc(N3CCN(C(C)C)CC3)nc2)cc2c1cnn2C(C)C`, the inhibition result with Osteoclast [16] and in the test on Osteoclast [17] was “Active” in each case. Besides, the inhibition result in the test on Osteoclast [18] is “inactive”.
